According to ChEMBL document CHEMBL1124236, “Homoallylic amines related to zimeldine. A comparative study on neuronal serotonin and norepinephrine reuptake based on conformational analysis” (J Med Chem, 1988):

Experiments:
[1] = tested on: Mus musculus; test: Ex vivo inhibition of the accumulation of (-)-[3H]Norepinephrine in slices from the middle part of the mouse brain. (i.p.); format: functional; details: ip
Procedure, shortened: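 Compound given i.p.; mice killed 60 min later. Brain slices (about 1 mm) preincubated 5 min at 37 °C in Krebs-Henseleit buffer with 1 × 10^-4 M pargyline, glucose, ascorbate and EDTA under 6.5% CO2/O2. Then 5 min with 1 × 10^-7 M [3H]NE plus 1 × 10^-7 M [14C]-5-HT, counted by double labelling. Active uptake is the cocaine-sensitive (5 × 10^-4 M) part. 3–4 doses, 4 mice/dose; ED50 from semilog plots.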

[2] = species: Mus musculus; test: In vitro inhibition of the accumulation of (-)-[3H]Norepinephrine in slices from the middle part of the mouse brain.; format: functional
[3] = species: Rattus norvegicus; test: In vitro inhibition of the accumulation of (-)-[3H]Norepinephrine in synaptosomes from the rat brain cortex; format: functional
[4] = Selectivity expressed as ratio between NE and 5-HT uptake inhibition in mouse brain slices; format: functional
[5] = Selectivity expressed as ratio between NE and 5-HT uptake inhibition in rat synaptosomes; format: functional, subcellular; details: Brain

| IC50 [2] [µM] | IC50 [3] [µM] | Compound | ED50 [1] [µmol/kg] | Ratio [4] | Ratio [5] |
| --- | --- | --- | --- | --- | --- |
| 7.8 | 1.4 | CN(C)CC/C=C(\c1ccc(Br)cc1)c1cccnc1 | 95 | 1.1 | 0.54 |
| – | 0.15 | CN(C)C/C=C(\c1ccc(Br)cc1)c1cccnc1 | 25 | – | 0.68 |
| > 24 | 22.5 | CN(C)CC/C=C(/c1ccc(Br)cc1)c1cccnc1 | > 95 | >27 | 45 |
| – | 3.2 | CN(C)C/C=C(/c1ccc(Br)cc1)c1cccnc1 [ZIMELDINE] | > 98 | – | 32 |

Second part, the compound before the results:

| Compound | IC50 [2] [µM] | IC50 [3] [µM] | ED50 [1] [µmol/kg] | Ratio [4] | Ratio [5] |
| --- | --- | --- | --- | --- | --- |
| CN(C)CCC=C1c2ccccc2CCc2ccccc21 [AMITRIPTYLINE] | 5.4 | 0.061 | 114 | 1.9 | 0.19 |
| CNCC/C=C(\c1ccc(Br)cc1)c1cccnc1 | 0.25 | 1 | 98 | 2.1 | 0.71 |
| CNC/C=C(/c1ccc(Br)cc1)c1cccnc1 [NOMELIDINE] | – | 0.24 | > 102 | – | 6.3 |
| CNCCC=C1c2ccccc2CCc2ccccc21 [NORTRIPTYLINE] | 0.5 | 0.007 | 67 | 0.075 | 0.0035 |
| CNCC/C=C(/c1ccc(Br)cc1)c1cccnc1 | > 25 | 6.6 | > 98 | >50 | 28 |
| CNC/C=C(\c1ccc(Br)cc1)c1cccnc1 [NORZIMELIDINE] | – | 0.0046 | 25 | – | 0.058 |
